Assay outcomes deposited in PubChem by several laboratories.
PTEN del growth = PTEN-deleted cell growth suppression. HCT116 PTEN-null viability, CellTiter-Glo, 60 h; hits give low values. viability, % at 10 µM. hit rate 1.2% among 140,000;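 active means viability at or below a set limit, 4 SD under the median of all tested compounds, cut at about 3.7% in these data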;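 further: PTEN knockout HCT116 line with beta catenin targeted HCT116 as companion control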
bCat KO growth = beta-catenin-lacking colon tumor cell growth suppression. hit rate 1.5% among 140,000. viability, % at 10 µM. AID 818. HCT116 beta-catenin knockout viability, CellTiter-Glo, 60 h; hits give low values;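 active means viability at or under a set limit, the compound median less 4 SD, cut at about 6% in these data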
PMI act = phosphomannose isomerase (human) activation. P34949. purified human PMI, coupled resazurin fluorescence, 20 min; hits give high values; 1 = vehicle control, 0 substrate-free wells. activation factor at 20 µM. hit rate 0.005% among 190,000;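 active means activation factor of 2 or more at 20 µM, relative to plate controls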
Target sequence (P34949 whole entry, looked up): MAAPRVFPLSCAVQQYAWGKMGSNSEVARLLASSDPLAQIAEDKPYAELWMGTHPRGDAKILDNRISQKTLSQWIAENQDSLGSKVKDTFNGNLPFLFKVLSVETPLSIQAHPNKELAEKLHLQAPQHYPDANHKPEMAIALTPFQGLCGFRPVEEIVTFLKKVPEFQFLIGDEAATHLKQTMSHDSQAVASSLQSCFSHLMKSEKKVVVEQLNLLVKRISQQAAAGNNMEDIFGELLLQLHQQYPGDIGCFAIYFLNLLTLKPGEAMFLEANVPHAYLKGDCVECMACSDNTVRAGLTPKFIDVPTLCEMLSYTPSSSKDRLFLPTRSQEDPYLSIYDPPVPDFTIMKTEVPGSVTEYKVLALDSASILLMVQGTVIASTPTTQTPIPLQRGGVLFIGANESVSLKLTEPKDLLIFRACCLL
PMI act satM6P = increases human PMI activity with near-saturating mannose 6-phosphate; coupled PMI enzyme assay, resazurin fluorescence, 20 min; hits give high values; 1 = untreated enzyme, 0 = substrate-free blank; activation factor at 20 µM; hit rate 0.34% among 190,000; AID 1216;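 active means activation factor of 2 or more at 20 µM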
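Test system: human phosphomannose isomerase with PGI, G6PDH, diaphorase coupling enzymes; Amount: PMI at 15 ng/mL final; Reagent: Mannose-6-phosphate 1.0 mM (near-saturating) plus 0.22 mM NADP+; Timing: 20 min, room temperature; Technique: resorufin fluorescence at Ex 544/Em 590 nm; Dosing: 20 µM single dose.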
Lmaj promast = inhibitors of Leishmania major promastigote growth; Leishmania major promastigotes, resazurin fluorescence viability; AID 1063; inhibition, % at 10 µM; hit rate 9% among 200,000; in the data active means inhibition above about 50%;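 further: promastigotes grown with compound for 44 hours at 28 °C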
Large screens that a line does not name were inactive. Hits are enriched below; roughly 9.6% of the tested compounds scored in any of these assays.

CN1CCN(c2ccc(Cl)cc2NC(=O)/C=C/c2ccc(F)cc2)CC1	Lmaj promast 94.1 (no result: PTEN del growth, bCat KO growth)
Cc1cccc(C)c1NS(=O)(=O)c1ccc(OCCNS(C)(=O)=O)cc1	none (no result: PTEN del growth, bCat KO growth)
Cc1ccc(Sc2ccc([N+](=O)[O-])cc2[N+](=O)[O-])nc1	Lmaj promast 58
CC(=O)NC(Cc1ccccc1C)C(=O)NC1CCN(C(=O)c2ccc(C)cc2)CC1 (stereo unspecified)	none (no result: PTEN del growth, bCat KO growth, PMI act, PMI act satM6P)
CCn1c(=O)oc2cc(NC(=O)CCl)ccc21	Lmaj promast 69.6 (no result: PTEN del growth, bCat KO growth)
COc1ccc(NC(=O)Nc2ccc(C(=O)N3CCOCC3)cc2)c(OC)c1	none (no result: PTEN del growth, bCat KO growth)
Cc1cc(C)c2nc(NC(=O)c3cccc(S(=O)(=O)N4CCc5ccccc54)c3)sc2c1	none
CC(NC(=S)NCCCN1CCOCC1)C1CC2CCC1C2 (stereo unspecified)	Lmaj promast 87 (no result: PTEN del growth, bCat KO growth)
Cc1nn2c(c1-c1ccc(Cl)cc1)N=C(c1ccco1)CC2c1ccccc1 (stereo unspecified)	none
CCOC(=O)c1sc2nc(C)nc(N3CCN(c4ncccn4)CC3)c2c1C	none (no result: PTEN del growth, bCat KO growth)
Cc1cc(OCC(=O)NCCCN2CCOCC2)cc(C)c1Cl	Lmaj promast 71 (no result: PTEN del growth, bCat KO growth, PMI act, PMI act satM6P)
COCCNC(=S)NNC(=O)c1ccc(-n2cnnn2)cc1	none (no result: PTEN del growth, bCat KO growth)
COc1cc(OC)cc(C(=O)N[C@H](C(=O)NC23CC4CC(CC(C4)C2)C3)C(C)C)c1	Lmaj promast 64.3
CCc1cc(C(=O)N2CCCC(CNC(=O)c3ccc(-c4ccccc4)cc3)C2)no1 (stereo unspecified)	none (no result: PTEN del growth, bCat KO growth)
CC(C)(CNC(=O)COc1ccccc1Cc1ccccc1)N1CCOCC1	none (no result: PTEN del growth, bCat KO growth)
Cc1cc(N/N=C/c2ccccc2Br)nc2ccccc12	Lmaj promast 52
CSc1nc2ccc(NS(=O)(=O)c3ccccc3F)cc2s1	Lmaj promast 59.4
O=C(CCc1nnc(C2(c3ccc(Cl)cc3)CCC2)o1)NCCCn1cccn1	none (no result: PTEN del growth, bCat KO growth)
COc1ccccc1N1C(=O)c2cccc3c(C(=O)O)ccc(c23)C1=O	none
O=C(NC(=S)NCCN1CCOCC1)c1ccc(F)cc1	none
Cc1ccc(SC(c2ccccc2)C(Cn2cncn2)C(=O)c2ccccc2)cc1 (stereo unspecified)	none
CN1CCC(NC(=O)c2ccncc2)CC1	none (no result: PTEN del growth, bCat KO growth)
CCOC(=O)c1ccc(NC(=O)CSc2nnc(CNC(=O)c3ccccc3F)o2)cc1	Lmaj promast 91.0
O=C(N/N=C/c1ccccn1)c1cccs1	Lmaj promast 77 (no result: PTEN del growth, bCat KO growth)
CCN(CC)S(=O)(=O)c1ccc(N=NC2=C(O)CCCC2=O)cc1	none
CCOc1ccc(NC(=O)NNC(=O)c2ccc(CC)s2)cc1	none (no result: PTEN del growth, bCat KO growth)
CCOC(=O)CNC(=S)N(CCCN1CCCCCC1)Cc1cccs1	Lmaj promast 73 (no result: PTEN del growth, bCat KO growth)
CS(=O)(=O)Cc1cc(N2CCCC2)nc(-c2ccccc2)n1	Lmaj promast 61 (no result: PTEN del growth, bCat KO growth)
Cc1c(NC(=S)N/N=C/C=C/c2ccc([N+](=O)[O-])cc2)c(=O)n(-c2ccccc2)n1C	PMI act satM6P 2.1
COc1ccc2c(c1)CCc1sc(NC(=O)c3ccco3)nc1-2	none
C/C(=C\C(=O)c1sccc1Cl)N(C)C	none (no result: PTEN del growth, bCat KO growth)
Cc1onc(-c2ccccc2Cl)c1C(=O)N1CCN(c2ncccn2)CC1	none (no result: PTEN del growth, bCat KO growth)
CCN1CCN(C(=S)Nc2ccc3nc(N4CCN(C)CC4)cc(C)c3c2)CC1	Lmaj promast 67
COc1ccccc1N1CCN(C(CNS(=O)(=O)c2ccccc2)c2cccnc2)CC1 (stereo unspecified)	Lmaj promast 92.9
Cc1ccc(NC(=O)C2CC(=O)N/C(=N/N=C/c3ccco3)S2)cc1 (stereo unspecified)	Lmaj promast 58
CCCc1[nH]nc2c1C(c1cn[nH]c1-c1ccc(F)cc1)C(C#N)=C(N)O2 (stereo unspecified)	Lmaj promast 73
CC(=O)NC1CC2CCC(C1)N2Cc1ccc(C)cc1 (stereo unspecified)	Lmaj promast 89.8 (no result: PTEN del growth)
Cc1ccnc(Sc2ccc([N+](=O)[O-])cc2[N+](=O)[O-])n1	bCat KO growth 5.2, Lmaj promast 100
CCOc1ccc(CCNC(=O)c2ccc(CNS(=O)(=O)c3ccccc3)cc2)cc1OCC	Lmaj promast 52.7
Cc1nn(-c2ccccc2)c(C)c1/C=N/NC(=O)c1cc(-c2cccc3ccccc23)n[nH]1	none
CCOC(=O)C1(Cc2cccc(OC)c2)CCN(Cc2cccc(OC)c2O)CC1	Lmaj promast 72 (no result: PTEN del growth, bCat KO growth)
